{"data": "Published values gathered from unrelated publications", "note": "Protocols differ between the studies behind these lines."}
{"Compound": "CC(C)=CCc1c(O)c(CC=C(C)C)c2occ(-c3ccc(O)cc3)c(=O)c2c1O", "cell line": "K562", "assay": "cell growth or viability, MTT", "conditions": "100 µg/mL", "endpoint": "viability", "result": "94%"}
{"Compound": "CC[C@@H](C)[C@H](N)C(=O)N1Cc2ccccc2C1", "cell line": "K562", "assay": "cell growth or viability, ATP luminescence", "conditions": "60 µM", "endpoint": "viability", "result": "92%"}
{"Compound": "Cc1cn([C@H]2C[C@H](N=[N+]=[N-])[C@@H](CO)O2)c(=O)[nH]c1=O", "cell line": "human PBMC", "assay": "cell growth or viability", "endpoint": "CC50", "result": "> 100 µM"}
{"Compound": "CC(C)/N=C(\\N)c1ccc(NC(=O)c2ccc(C(=O)Nc3ccc(/C(N)=N/C(C)C)cc3)cc2)cc1", "cell line": "K562", "assay": "cell growth or viability", "endpoint": "IC50", "result": "38.8 µM"}
{"Compound": "C=C(C)C(O)Cc1c(O)c(CC=C(C)C)c2occ(-c3ccc(O)cc3)c(=O)c2c1O (centres unmarked)", "cell line": "K562", "assay": "cell growth or viability, MTT", "conditions": "100 µg/mL", "endpoint": "viability", "result": "71.7%"}
{"Compound": "O=C(O)c1cccc2ccccc12", "cell line": "K562", "assay": "cell growth or viability", "endpoint": "IC50", "result": "> 744 µM"}
{"Compound": "C#C[C@]1(COP(=O)(O)OP(=O)(O)OP(=O)(O)O)O[C@@H](n2cnc3c(N)nc(F)nc32)C[C@@H]1O", "cell line": "human PBMC", "system": "plasma", "conditions": "oral, 5 mg, single dose", "endpoint": "half-life", "result": "126 h"}
{"Compound": "Cc1ccc2cccc(C(=O)O)c2c1", "cell line": "K562", "assay": "cell growth or viability", "endpoint": "IC50", "result": "> 688 µM"}
{"Compound": "COc1ccccc1CN[C@H]1C2CCN(CC2)[C@H]1C(c1ccccc1)c1ccccc1", "cell line": "human PBMC", "assay": "cell growth or viability, MTS", "endpoint": "CC50", "result": "> 25 µM"}
{"Compound": "N[C@@H](CC(=O)N1CCN(C(c2ccc(F)cc2)c2ccc(F)cc2)CC1)C(=O)N1Cc2ccccc2C1", "cell line": "K562", "assay": "cell growth or viability, ATP luminescence", "conditions": "60 µM", "endpoint": "viability", "result": "7%"}
{"Compound": "Clc1ccc(COc2cncc(-c3cnn(C4CCNCC4)c3)c2)c(Cl)c1", "cell line": "MDCK", "system": "Caco-2", "endpoint": "Papp", "result": "10.9 ×10⁻⁶ cm/s"}
